Source: ChEMBL document CHEMBL1153732, “Lamiridosins, hepatitis C virus entry inhibitors from Lamium album” (J Nat Prod, 2009)
pIC50: −log10 of the molar value. ≈ marks a conversion by molar mass, not a printed value. Calls of active or inactive are those of the source. The calls are words filed in the database; no cut-off is given here.

What was measured:
Hepatitis C virus [1] = experiment: Antiviral activity against HCV expressing E1E2 glycoprotein with Vpr-deficient HIV vector assessed as inhibition of viral entry in human Huh7 cells at 20 ug/ml measured after 72 hrs by luciferase reporter gene assay; assay type: functional, organism-based; settings: Hepacivirus hominis, Huh-7
Procedure, shortened: (§1)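 HCVpp (E1E2 with HIV luciferase vector, made in 293T) was mixed at room temperature with 20 µg/mL compound and added to Huh7 cells for 6 h, then replaced by growth medium. Cells were lysed at 72 h postinfection and luciferase read as % inhibition. Samples in duplicate, experiments repeated at least three times.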

Hepatitis C virus [2] = experiment: Antiviral activity against HCV expressing E1E2 glycoprotein with Vpr-deficient HIV vector assessed as inhibition of viral entry in human Huh7 cells at 20 ug/ml after 72 hrs by luciferase reporter gene assay in presence of beta-glucosidase enzyme for 0.5 hrs; assay type: functional, Hepacivirus hominis; settings: Huh-7
Procedure, shortened: (§2)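 Iridoid glucosides were hydrolysed with β-glucosidase for 0.5 h or 4 h before testing at 20 µg/mL. Hydrolysates were mixed at rt with HCVpp and incubated with Huh7 cells for 6 h, then the medium was changed. Luciferase was read at 72 h postinfection as % inhibition. Duplicates, ≥3 experiments.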

Hepatitis C virus [3] = experiment: Antiviral activity against HCV expressing E1E2 glycoprotein with Vpr-deficient HIV vector assessed as inhibition of viral entry in human Huh7 cells at 20 ug/ml after 72 hrs by luciferase reporter gene assay in presence of beta-glucosidase enzyme for 4 hrs; assay type: functional, Hepacivirus hominis; settings: Huh-7; procedure, shortened: as §2
[4] = target: T1, CD81 antigen (Homo sapiens) (UniProt P60033); experiment: Inhibition of human recombinant GST-tagged CD81 protein assessed as HCV E1E2 binding after 1 hr by Western blot analysis
T1 sequence (whole entry): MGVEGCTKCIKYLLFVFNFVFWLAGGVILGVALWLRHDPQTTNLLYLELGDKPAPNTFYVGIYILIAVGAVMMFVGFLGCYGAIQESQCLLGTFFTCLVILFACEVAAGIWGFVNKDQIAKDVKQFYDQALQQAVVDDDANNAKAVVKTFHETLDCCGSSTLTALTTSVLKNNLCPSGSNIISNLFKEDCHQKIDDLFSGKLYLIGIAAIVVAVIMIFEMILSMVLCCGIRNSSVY
Procedure, shortened: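 Lysates of 293T cells expressing HCV E1E2 were taken 48 h post-transfection in 0.5% Triton X-100 buffer with protease inhibitor and clarified. They were rocked with 50 µg/mL compound or DMSO and 5 µg CD81-GST (large extracellular loop of human CD81) at 4 °C for 16 h. Glutathione beads were added for 1 h at 4 °C, then washed. Western blot for E2 and GST; GST alone served as control.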

Hepatitis C virus [5] = experiment: Antiviral activity against HCV expressing E1E2 glycoprotein with Vpr-deficient HIV vector assessed as inhibition of viral entry in human Huh7 cells at 20 ug/ml after 72 hrs by luciferase reporter gene assay; assay type: functional, Hepacivirus hominis; settings: Huh-7, 72 h; procedure, shortened: as §1
Hepatitis C virus [6] = experiment: Antiviral activity against HCV infected in human Huh7 cells assessed as inhibition of viral replication after 48 hrs by NS5A staining; settings: Huh-7, 48 h
Hepatitis C virus [7] = experiment: Antiviral activity against HCV expressing E1E2 glycoprotein with Vpr-deficient HIV vector assessed as inhibition of pseudoparticle entry in human Huh7 cells preincubated for 20 mins measured after 72 hrs by luciferase reporter gene assay; assay type: functional, organism-based, Hepacivirus hominis; settings: Huh-7
Procedure, shortened: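 HCV E1E2/HIV-luciferase pseudovirus was preincubated 20 min at rt with a range of concentrations in µg/mL and incubated with Huh7 cells (8 × 10^4 per well, seeded the day before) for 6 h, then the medium was replaced. Luciferase was measured at 72 h and expressed as % of no-drug control. IC50 came from the concentration-response. Duplicates, ≥3 repeats.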

Hepatitis C virus [8] = experiment: Antiviral activity against HCV expressing E1E2 glycoprotein with Vpr-deficient HIV vector assessed as inhibition of pseudoparticle entry in human Huh7 cells at 100 ug/ml preincubated for 20 mins measured after 72 hrs by luciferase reporter gene assay; assay type: functional, Hepacivirus hominis; settings: Huh-7
Procedure, shortened: (§3)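 HCV E1E2 or VSVG pseudoviruses were made by cotransfecting 293T cells with the envelope plasmid and pNL4-3-Luc-R-E-, then harvested at 48 h and filtered. Each pseudovirus was preincubated 20 min at rt with 100 µg/mL sample or DMSO, then put on Huh7 cells for 6 h before the medium was replaced. Luciferase was read at 72 h as % of no-drug control. Duplicates, ≥3 experiments.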

[9] = system: Vesicular stomatitis virus; experiment: Antiviral activity against VSV with Vpr-deficient HIV vector assessed as inhibition of VSVG pseudo-particle entry in human Huh7 cells at 100 ug/ml preincubated for 20 mins measured after 72 hrs by luciferase reporter gene assay; assay type: functional, organism-based; settings: Huh-7; procedure, shortened: as §3
[10] = Cytotoxicity against human HepG2(2.2.15) cells at 50 ug/ml; assay type: cell-based

Row | SMILES | Activity (Hepatitis C virus [1]) | inhibition at 20 µg/mL (Hepatitis C virus [2]) | inhibition at 20 µg/mL (Hepatitis C virus [3]) | Activity [4] | IC50 (Hepatitis C virus [6]) | other results
1 | COC(=O)C1=CO[C@@H](O[C@@H]2O[C@H](CO)[C@@H](O)[C@H](O)[C@H]2O)[C@H]2[C@@H]1[C@H](O)C[C@]2(C)O [SHANZHISIDE METHYL ESTER] | inactive | 49% | 61.2% | inactive | 18 µg/mL (≈ 44.3 µM) | inhibition at 20 µg/mL (Hepatitis C virus [5]): -13.1%
2 | COC(=O)C1=CO[C@@H](O[C@@H]2O[C@H](CO)[C@@H](O)[C@H](O)[C@H]2O)[C@@H]2[C@H](C)[C@@H](O)C[C@H]12 | inactive | -12.7% | 0.4% | – | – | –
3 | C[C@H]1[C@H]2[C@H](O[C@@H]3O[C@H](CO)[C@@H](O)[C@H](O)[C@H]3O)OC=C(C(=O)O)[C@H]2C[C@@H]1O | inactive | -21.6% | 5.3% | – | – | –
4 | COC(=O)C1=CO[C@@H](O[C@@H]2O[C@H](CO)[C@@H](O)[C@H](O)[C@H]2O)[C@@H]2[C@@H](C)[C@@H](O)C[C@H]12 [LOGANIN] | inactive | 24.8% | 41.4% | inactive | 16 µg/mL (≈ 41 µM) | –
5 | COC(=O)C1=CO[C@@H](O)[C@@H]2C(CO)=CC[C@H]12 [GENIPIN] | – | – | – | inactive | 20 µg/mL (≈ 88.4 µM) | inhibition at 20 µg/mL (Hepatitis C virus [5]): 73.2%
6 | COC(=O)C1=COC(O)[C@H]2[C@@H]1[C@H](O)[C@H](O)C2(C)O (mixture of isomers) | inactive | – | – | inactive | 15 µg/mL | pIC50 (Hepatitis C virus [7]): 5.64; inhibition at 100 µg/mL (Hepatitis C virus [8]): 50%; Activity [9]: inactive; Activity [10]: Non-toxic
7 | COC(=O)C1=CO[C@@H](O[C@@H]2O[C@H](CO)[C@@H](O)[C@H](O)[C@H]2O)[C@@H]2C(CO)=CC[C@H]12 [GENIPOSIDE] | inactive | 9.8% | 17.1% | – | – | inhibition at 20 µg/mL (Hepatitis C virus [5]): 1.1%
8 | O=C(OCC1=C[C@@H](O)[C@@H]2C=CO[C@@H](O[C@@H]3O[C@H](CO)[C@@H](O)[C@H](O)[C@H]3O)[C@H]12)c1ccc(O)cc1 [AGNUSIDE] | inactive | 12.9% | 20.3% | – | – | –
9 | C[C@@H]1[C@H]2[C@H](O[C@@H]3O[C@H](CO)[C@@H](O)[C@H](O)[C@H]3O)OC=C(C(=O)O)[C@H]2C[C@@H]1O [LOGANIC ACID] | inactive | 39.4% | 52.5% | inactive | 11 µg/mL (≈ 29.2 µM) | –
10 | C[C@]1(OC(=O)/C=C/c2ccccc2)C[C@@H](O)[C@]2(O)C=CO[C@@H](O[C@@H]3O[C@H](CO)[C@@H](O)[C@H](O)[C@H]3O)[C@@H]21 [HARPAGOSIDE] | inactive | -41.7% | 17.1% | – | – | inhibition at 20 µg/mL (Hepatitis C virus [5]): 2.1%
11 | COC(=O)C1=CO[C@@H](O[C@@H]2O[C@H](CO)[C@@H](O)[C@H](O)[C@H]2O)[C@H]2[C@@H]1[C@H](O)[C@H](O)[C@]2(C)O | inactive | – | – | – | – | Activity (Hepatitis C virus [8]; Hepacivirus hominis): inactive
12 | COC(=O)C1=CO[C@@H](O[C@@H]2O[C@H](CO)[C@@H](O)[C@H](O)[C@H]2O)[C@H]2[C@@H]1C=C[C@@]2(O)CO [GARDENOSIDE] | inactive | -3.4% | 21.1% | – | – | –
13 | COC(=O)C1=CO[C@@H](O[C@@H]2O[C@H](CO)[C@@H](O)[C@H](O)[C@H]2O)[C@H]2[C@@H]1C(=O)C[C@@H]2C [VERBENALIN] | inactive | 21.9% | 43.4% | – | – | –
14 | COc1cc(C(=O)O[C@H]2[C@@H]3C=CO[C@@H](O[C@@H]4O[C@H](CO)[C@@H](O)[C@H](O)[C@H]4O)[C@@H]3[C@@]3(CO)O[C@@H]23)ccc1O [PICROSIDE II] | inactive | 31.6% | 59.4% | – | – | –
15 | OCC1=C[C@@H](O)[C@@H]2C=CO[C@@H](O[C@@H]3O[C@H](CO)[C@@H](O)[C@H](O)[C@H]3O)[C@H]12 | inactive | – | – | – | – | –
16 | O=C(/C=C/c1ccc(O)cc1)OCC1=C[C@@H](O)[C@@H]2C=CO[C@@H](O[C@@H]3O[C@H](CO)[C@@H](O)[C@H](O)[C@H]3O)[C@H]12 [EUROSTOSIDE] | inactive | 46.6% | 56.6% | inactive | 20 µg/mL (≈ 40.6 µM) | –
